In the library only some 1.8% were active in any assay of this set; here they are far more common.
PABP FP inh: PABP poly(A) RNA binding inhibitors, primary screen, biochemical, fluorescence polarization, uHTS | Polyadenylate-binding protein 1 (Homo sapiens), P11940 | calls only at 35 µM | actives 1% (n = 290,000) | AID 2014, 2009;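 further: calls also rest on retests at 20 µM and on dose response follow-up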
Target sequence (P11940 whole entry, looked up): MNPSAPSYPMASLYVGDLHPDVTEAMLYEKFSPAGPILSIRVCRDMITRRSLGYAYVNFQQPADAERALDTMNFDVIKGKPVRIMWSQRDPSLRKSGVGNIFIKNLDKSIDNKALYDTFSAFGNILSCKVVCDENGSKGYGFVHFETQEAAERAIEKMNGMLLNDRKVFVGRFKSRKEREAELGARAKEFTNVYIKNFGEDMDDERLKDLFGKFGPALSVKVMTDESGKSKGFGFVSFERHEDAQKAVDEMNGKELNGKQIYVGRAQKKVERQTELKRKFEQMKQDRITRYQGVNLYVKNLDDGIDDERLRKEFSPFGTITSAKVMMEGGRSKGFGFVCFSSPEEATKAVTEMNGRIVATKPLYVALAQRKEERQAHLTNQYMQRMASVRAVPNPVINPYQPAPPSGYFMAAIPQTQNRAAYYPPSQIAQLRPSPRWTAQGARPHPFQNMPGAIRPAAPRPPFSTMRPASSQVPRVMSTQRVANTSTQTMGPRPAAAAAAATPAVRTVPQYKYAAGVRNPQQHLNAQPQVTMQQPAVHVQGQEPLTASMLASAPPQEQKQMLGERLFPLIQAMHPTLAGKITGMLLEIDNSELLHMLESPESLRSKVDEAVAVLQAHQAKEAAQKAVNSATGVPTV
SKN-1 inh: suppressors of acrylamide-induced Pgst-4::GFP reporter in worms, primary screen, SKN-1 inhibitor project, whole organism, uHTS, GFP/RFP fluorescence ratio, strain VP596; C. elegans VP596 Pgst-4::GFP/RFP ratio, 24 h; inhibition, % at 21.8 µM; actives 0.49% (n = 360,000);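 active means interference check ratio from 0.5 to 1.5 plus GFP to RFP signal ratio inhibition reaching or exceeding a fixed threshold, cut at about 30% in these data, passing the limit was not always enough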
MT1-MMP act inh: blockers of MT1-MMP proenzyme processing, primary screen, HT1080 RFP-PRO-GFP cells, GFP/RFP fluorescence. Matrix metalloproteinase-14 (Homo sapiens), P50281. GFP/RFP ratio fluorescence, overnight; percent of plate control window, DMSO zero. GFP/RFP ratio change, % at 20 µM. actives 0.061% (n = 360,000). AID 651647, 2012;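 active means GFP/RFP ratio change of at least 30% with cell ATP level not reduced by more than half and red fluorescence within 50% of control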
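Assay system: HT1080 RFP-PRO-GFP cells | Dosing: 20 µM single dose, 1% DMSO | Incubation: Cells overnight before dosing, compound overnight, 37 °C, 5% CO2 | Evaluation: GFP/RFP fluorescence ratio | Control set: DMSO-only wells and HT1080 RFP-L50D-GFP cell wells as references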
eIF4H inh: human eIF4H binding inhibitors, primary screen, translation initiation inhibitor project, biochemical, uHTS, fluorescence polarization; eIF4H fluorescence polarization binding assay; inhibition, % at 35 µM; actives 0.94% (n = 290,000);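 further: calls also rest on retests at 20 µM and on dose response follow-up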
MLLE-PAM2 inh: inhibitors of PABP1 MLLE–PAM2 peptide binding, primary screen, biochemical, fluorescence polarization, FITC-PAM2, GST-MLLE; inhibition, % at 20 µM; actives 0.36% (n = 360,000); AID 588489, 2011; in the data active means inhibition above about 35%, passing the limit was not always enough;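 further: plate controls were DMSO wells with GST-MLLE for no effect and wells lacking GST-MLLE protein for full effect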
An asterisk follows results filed as active; i = inactive; ? = inconclusive; / = not tested or not shown; + = active, no number. Unless noted, how the calls were made is not given here.

SMILES	PABP FP inh	SKN-1 inh	MT1-MMP act inh	eIF4H inh	MLLE-PAM2 inh
CN1NC(c2ccccc2)NN(C)C1=O	/	1	2	/	4
Cc1ccc(C(=O)N2CCn3c(C)ccc3C2C)cc1 (stereo unspecified)	+	4	-14	64*	-23
N/C(=N\OC(=O)Cc1cccs1)c1ccc(Cl)cc1	i	57*	-6	-12	-18
COc1ccccc1NC(=O)c1cc2c(cc1Cl)N1CCCCCC1=NS2(=O)=O	/	-5	3	/	-8
N#Cc1ccc(-c2nc3c4ccccc4ccn3c2Cc2ccccc2C(F)(F)F)cc1	/	42*	3	/	6
O=C(CCN1C(=O)/C(=C/c2ccccc2F)SC1=S)NCCCN1CCOCC1	i	1	0	0	19
Cc1ccccc1NC(=S)N=Nc1c(O)n(C)c2ccc(S(=O)(=O)N3CCOCC3)cc12	i	11	7	5	30
O=C(NCc1ccco1)c1sc2cc(Cl)ccc2c1Cl	i	38*	5	17	8
O=C(Nc1nnc([C@@H]2C[C@H](O)[C@@H](CO)O2)s1)Nc1cccc(Cl)c1Cl	/	8	1	/	-14
CN1/C(=C\C(=O)COC(=O)CNC(=O)c2ccc3ccccc3c2)C(C)(C)c2ccccc21	i	40*	12	28	-34
O=C(/C=C/Nc1ccc(F)cc1F)c1ccco1	i	45*	0	2	-70
O=C(O)CN1C(=O)/C(=C\c2cc(Br)ccc2OCc2ccccc2F)SC1=S	i	2	-4	2	30
CC1CN(C(=O)CSc2nc(N)cc(N)n2)CC(C)O1 (stereo unspecified)	/	-8	-3	/	10
CCCc1nnc(NC(=O)c2c(O)c3cccc4c3n(c2=O)CCC4)s1	+	/	/	96*	/
CC1CN(c2nc3ccccc3nc2C(C#N)C(=O)NCc2ccc3c(c2)OCO3)CC(C)O1 (stereo unspecified)	+	14	/	89	-29
CCCn1c(/C=C/c2ccco2)nc2ccccc21	i	-1	-18	65	-62
CCOC(=O)C(C)On1c(-c2cccc(Cl)c2)nc2ccc([N+](=O)[O-])cc21 (stereo unspecified)	i	15	-4	2	12
CCCCCOc1ccccc1C(=O)NCCC(=O)O	i	38*	0	2	-1
COc1cccc(NC(=O)CN(C)CC(=O)NCc2ccco2)c1	/	-3	-5	/	-19
CCc1noc(C)c1C(=O)N1CCN(S(=O)(=O)c2ccccc2C(F)(F)F)CC1	/	15	-3	/	88*
COc1ccc(NC(=O)CSc2nnc(-c3ccco3)c(-c3ccco3)n2)cc1OC	i	-11	1	64*	-2
O=C(Nc1cc([N+](=O)[O-])ccc1C(=O)NCCN1CCOCC1)c1ccccc1	i	12	0	-4	6
CC(C)(C)C1CCC(=NNc2nc3ccccc3[nH]2)CC1 (stereo unspecified)	+	4	7	13	-18
CNC(=O)NC(=O)CSc1ccc(S(=O)(=O)N2CCOCC2)cn1	/	-3	-2	/	-2
COc1cc(NC(=O)COc2cc(C)cc3oc(=O)cc(C)c23)cc(OC)c1OC	/	14	0	/	-1
CCOC(=O)C1CCN(C(=O)c2ccc(OCC(=O)Nc3ccc(OCC)cc3)c(OC)c2)CC1	/	-10	6	/	4
CCCCNC(=S)Nc1ccc(OC)nc1	i	-3	-7	?	41*
CC1CCCN(CC(=O)N2c3ccccc3Sc3ccccc32)C1 (stereo unspecified)	i	-5	2	3.1*	0
C=CCNc1nc(-c2ccc([N+](=O)[O-])cc2)cs1	i	51*	9	4	-19

Screening data from PubChem.
